Test results published in ChEMBL document CHEMBL4196066, “Design and synthesis of furyl/thineyl pyrroloquinolones based on natural alkaloid perlolyrine, lead to the discovery of potent and selective PDE5 inhibitors” (Eur J Med Chem, 2018).
pIC50: −log10 of the molar value. Values belong to the compound of their own block, whether it stands above or below them.

Legend:
Oryctolagus cuniculus = test: Vasorelaxant activity in iv dosed New Zealand rabbit assessed as induction of ICP change in response to electrically pelvic nerve stimulation administered as bolus dose; format: functional
[1] = biological target: T1, cGMP-specific 3',5'-cyclic phosphodiesterase (Homo sapiens, UniProt O76074); test: Inhibition of N-terminal GST-tagged full length recombinant human PDE5A1 catalytic domain expressed in Baculovirus infected Sf9 insect cells using FAM-cGMP as substrate after 1 hr by fluorescence polarization assay
[2] = biological target: cGMP-dependent 3',5'-cyclic phosphodiesterase (Homo sapiens) (UniProt O00408); test: Inhibition of N-terminal FLAG-tagged human PDE2A1 (2 to 941 residues) expressed in Baculovirus infected Sf9 insect cells at 40 uM using FAM-cAMP as substrate after 1 hr by fluorescence polarization assay relative to control
Chain of cGMP-dependent 3',5'-cyclic phosphodiesterase (Homo sapiens) (O00408 whole entry, the tested form may be a part): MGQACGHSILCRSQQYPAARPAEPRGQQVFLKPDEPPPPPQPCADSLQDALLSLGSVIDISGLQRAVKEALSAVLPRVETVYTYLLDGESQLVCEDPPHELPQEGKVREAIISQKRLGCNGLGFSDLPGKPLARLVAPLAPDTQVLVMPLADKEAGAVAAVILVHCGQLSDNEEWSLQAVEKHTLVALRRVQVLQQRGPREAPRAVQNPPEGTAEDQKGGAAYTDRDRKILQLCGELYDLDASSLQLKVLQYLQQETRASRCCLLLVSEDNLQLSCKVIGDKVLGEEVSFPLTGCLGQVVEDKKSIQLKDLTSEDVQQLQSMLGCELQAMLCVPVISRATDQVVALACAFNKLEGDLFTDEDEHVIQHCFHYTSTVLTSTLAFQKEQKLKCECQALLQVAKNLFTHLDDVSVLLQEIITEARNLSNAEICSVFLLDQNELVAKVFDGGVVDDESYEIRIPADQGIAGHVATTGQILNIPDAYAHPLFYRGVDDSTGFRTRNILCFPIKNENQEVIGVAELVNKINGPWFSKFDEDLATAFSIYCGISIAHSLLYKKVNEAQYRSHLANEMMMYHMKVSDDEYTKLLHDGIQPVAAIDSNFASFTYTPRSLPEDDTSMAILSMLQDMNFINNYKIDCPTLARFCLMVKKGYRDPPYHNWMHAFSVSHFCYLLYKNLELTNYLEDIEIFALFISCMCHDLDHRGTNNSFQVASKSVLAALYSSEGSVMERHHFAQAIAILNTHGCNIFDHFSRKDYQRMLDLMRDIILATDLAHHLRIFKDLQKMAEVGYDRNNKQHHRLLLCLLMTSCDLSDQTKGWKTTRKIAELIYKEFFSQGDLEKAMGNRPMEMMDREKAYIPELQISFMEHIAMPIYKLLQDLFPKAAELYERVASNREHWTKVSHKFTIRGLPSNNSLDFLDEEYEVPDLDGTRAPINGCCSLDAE

Homo sapiens [3] = species: Homo sapiens; test: Selectivity ratio of IC50 for N-terminal GST-tagged recombinant human PDE3B (592 end residues) to IC50 for N-terminal GST-tagged full length recombinant human PDE5A1 catalytic domain
Homo sapiens [4] = species: Homo sapiens; test: Selectivity ratio of IC50 for N-terminal FLAG-tagged human PDE2A1 (2 to 941 residues) to IC50 for N-terminal GST-tagged full length recombinant human PDE5A1 catalytic domain
[5] = biological target: 3',5'-cyclic-AMP phosphodiesterase 4A (Homo sapiens) (UniProt P27815); test: Inhibition of N-terminal GST-tagged full length recombinant human PDE4A1A expressed in Baculovirus infected Sf9 insect cells at 50 uM using FAM-cAMP as substrate after 1 hr by fluorescence polarization assay relative to control
Chain of 3',5'-cyclic-AMP phosphodiesterase 4A (Homo sapiens) (P27815 whole entry): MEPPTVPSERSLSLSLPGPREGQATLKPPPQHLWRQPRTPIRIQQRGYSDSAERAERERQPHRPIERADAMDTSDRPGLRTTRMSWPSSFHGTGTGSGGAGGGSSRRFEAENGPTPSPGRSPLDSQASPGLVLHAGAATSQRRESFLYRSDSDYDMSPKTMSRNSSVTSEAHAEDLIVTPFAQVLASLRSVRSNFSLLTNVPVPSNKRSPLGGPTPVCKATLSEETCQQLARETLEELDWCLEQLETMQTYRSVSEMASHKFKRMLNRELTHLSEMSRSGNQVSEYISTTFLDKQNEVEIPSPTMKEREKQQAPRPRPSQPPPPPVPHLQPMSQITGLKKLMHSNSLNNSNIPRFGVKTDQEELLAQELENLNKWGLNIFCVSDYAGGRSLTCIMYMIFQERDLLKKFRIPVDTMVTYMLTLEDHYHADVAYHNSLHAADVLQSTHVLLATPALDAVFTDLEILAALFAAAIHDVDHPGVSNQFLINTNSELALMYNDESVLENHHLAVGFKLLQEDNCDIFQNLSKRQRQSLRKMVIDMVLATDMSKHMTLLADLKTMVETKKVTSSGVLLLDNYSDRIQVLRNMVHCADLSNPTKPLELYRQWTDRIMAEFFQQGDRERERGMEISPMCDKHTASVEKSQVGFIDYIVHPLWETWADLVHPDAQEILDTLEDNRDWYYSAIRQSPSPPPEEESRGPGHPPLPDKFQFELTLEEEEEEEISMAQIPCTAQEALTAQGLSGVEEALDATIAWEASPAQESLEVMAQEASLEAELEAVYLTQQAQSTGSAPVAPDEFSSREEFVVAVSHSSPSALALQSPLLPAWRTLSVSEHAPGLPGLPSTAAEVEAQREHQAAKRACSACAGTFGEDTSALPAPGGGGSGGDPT

Thoracic aorta = test: Vasorelaxant activity in norepinephrine-pretreated New Zealand rabbit thoracic aorta assessed as increase in aortic relaxation at 10 uM measured after 15 mins relative to control; format: functional, Oryctolagus cuniculus; design: scale not given: the % may be the effect or the level left
How it was run: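 Thoracic aortic rings from New Zealand white rabbits were held in Krebs buffer at 2 g resting tension (0%) and equilibrated 2 h. Rings were contracted to maximum with 1 µM norepinephrine (100%). Compounds were added cumulatively at 15 min intervals, with tension recorded 15 min after each dose. Relaxation % = (max − recorded)/(max − 2 g) × 100; n = 1–2 rings.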

Homo sapiens [6] = species: Homo sapiens; test: Selectivity ratio of IC50 for N-terminal GST-tagged full length recombinant human PDE6C to IC50 for N-terminal GST-tagged full length recombinant human PDE5A1 catalytic domain
[7] = biological target: cGMP-inhibited 3',5'-cyclic phosphodiesterase 3B (Homo sapiens) (UniProt Q13370); test: Inhibition of N-terminal GST-tagged recombinant human PDE3B (592 end residues) expressed in Baculovirus infected Sf9 insect cells at 250 uM using FAM-cAMP as substrate after 1 hr by fluorescence polarization assay relative to control
Chain of cGMP-inhibited 3',5'-cyclic phosphodiesterase 3B (Homo sapiens) (Q13370 whole entry, looked up): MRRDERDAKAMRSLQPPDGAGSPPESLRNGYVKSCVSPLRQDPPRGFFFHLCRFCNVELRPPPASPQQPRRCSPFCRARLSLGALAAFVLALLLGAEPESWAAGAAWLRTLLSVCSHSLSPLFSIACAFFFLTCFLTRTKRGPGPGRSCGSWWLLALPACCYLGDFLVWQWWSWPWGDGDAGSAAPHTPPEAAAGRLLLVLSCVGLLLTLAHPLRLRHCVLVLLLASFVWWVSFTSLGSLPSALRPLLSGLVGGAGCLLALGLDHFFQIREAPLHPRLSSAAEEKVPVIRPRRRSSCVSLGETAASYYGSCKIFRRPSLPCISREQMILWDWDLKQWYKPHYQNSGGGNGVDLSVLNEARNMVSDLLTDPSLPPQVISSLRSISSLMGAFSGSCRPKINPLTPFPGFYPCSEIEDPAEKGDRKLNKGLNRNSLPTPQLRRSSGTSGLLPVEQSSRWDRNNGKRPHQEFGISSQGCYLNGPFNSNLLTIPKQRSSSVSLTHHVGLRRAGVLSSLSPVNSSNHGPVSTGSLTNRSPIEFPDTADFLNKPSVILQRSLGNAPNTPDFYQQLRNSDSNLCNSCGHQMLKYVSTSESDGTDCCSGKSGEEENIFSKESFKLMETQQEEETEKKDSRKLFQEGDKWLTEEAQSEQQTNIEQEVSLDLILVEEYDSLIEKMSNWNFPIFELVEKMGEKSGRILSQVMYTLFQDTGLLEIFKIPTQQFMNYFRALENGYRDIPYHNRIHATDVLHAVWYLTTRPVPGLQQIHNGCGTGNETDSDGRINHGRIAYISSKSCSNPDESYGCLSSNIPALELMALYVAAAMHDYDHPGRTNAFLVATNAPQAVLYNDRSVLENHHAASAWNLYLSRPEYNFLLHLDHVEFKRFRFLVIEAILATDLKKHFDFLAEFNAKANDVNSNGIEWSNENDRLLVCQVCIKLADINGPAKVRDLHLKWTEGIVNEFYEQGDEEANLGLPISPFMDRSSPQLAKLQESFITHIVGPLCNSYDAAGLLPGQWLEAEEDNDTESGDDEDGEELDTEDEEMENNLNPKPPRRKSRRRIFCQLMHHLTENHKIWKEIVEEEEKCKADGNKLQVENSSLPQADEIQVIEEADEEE

[8] = biological target: Cone cGMP-specific 3',5'-cyclic phosphodiesterase subunit alpha' (Homo sapiens, UniProt P51160); test: Inhibition of N-terminal GST-tagged full length recombinant human PDE6C expressed in Baculovirus infected Sf9 insect cells using […] as substrate after 1 hr by fluorescence polarization assay
Chain of Cone cGMP-specific 3',5'-cyclic phosphodiesterase subunit alpha' (P51160 whole entry, the tested form may be a part): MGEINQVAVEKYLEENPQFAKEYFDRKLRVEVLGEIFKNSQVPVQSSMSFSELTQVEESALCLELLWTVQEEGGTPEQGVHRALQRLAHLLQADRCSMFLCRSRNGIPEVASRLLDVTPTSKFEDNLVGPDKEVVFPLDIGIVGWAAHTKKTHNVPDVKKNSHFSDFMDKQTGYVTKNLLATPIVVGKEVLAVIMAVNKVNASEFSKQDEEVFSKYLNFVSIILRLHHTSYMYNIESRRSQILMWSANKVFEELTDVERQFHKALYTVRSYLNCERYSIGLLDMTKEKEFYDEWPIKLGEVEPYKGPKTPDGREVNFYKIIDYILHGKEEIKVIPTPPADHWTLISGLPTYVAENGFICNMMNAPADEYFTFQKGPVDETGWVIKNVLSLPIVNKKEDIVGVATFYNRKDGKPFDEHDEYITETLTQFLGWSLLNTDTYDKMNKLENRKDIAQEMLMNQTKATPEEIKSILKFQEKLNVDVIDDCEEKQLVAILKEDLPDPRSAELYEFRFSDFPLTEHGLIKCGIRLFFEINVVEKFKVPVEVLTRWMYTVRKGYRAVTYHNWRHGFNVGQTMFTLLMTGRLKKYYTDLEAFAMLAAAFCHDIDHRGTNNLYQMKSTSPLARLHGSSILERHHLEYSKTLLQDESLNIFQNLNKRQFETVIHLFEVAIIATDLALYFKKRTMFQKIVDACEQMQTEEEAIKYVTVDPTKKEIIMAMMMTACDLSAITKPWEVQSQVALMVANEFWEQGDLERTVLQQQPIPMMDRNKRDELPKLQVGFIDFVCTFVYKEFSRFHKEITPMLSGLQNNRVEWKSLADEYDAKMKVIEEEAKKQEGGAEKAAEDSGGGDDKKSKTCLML

Homo sapiens [9] = species: Homo sapiens; test: Selectivity ratio of IC50 for N-terminal GST-tagged full length recombinant human PDE1A to IC50 for N-terminal GST-tagged full length recombinant human PDE5A1 catalytic domain
[10] = biological target: Dual specificity calcium/calmodulin-dependent 3',5'-cyclic nucleotide phosphodiesterase 1A (Homo sapiens) (UniProt P54750); test: Inhibition of N-terminal GST-tagged full length recombinant human PDE1A expressed in Baculovirus infected Sf9 insect cells at 250 uM using FAM-cAMP as substrate after 1 hr by fluorescence polarization assay relative to control
Chain of Dual specificity calcium/calmodulin-dependent 3',5'-cyclic nucleotide phosphodiesterase 1A (Homo sapiens) (P54750 whole entry, the tested form may be a part): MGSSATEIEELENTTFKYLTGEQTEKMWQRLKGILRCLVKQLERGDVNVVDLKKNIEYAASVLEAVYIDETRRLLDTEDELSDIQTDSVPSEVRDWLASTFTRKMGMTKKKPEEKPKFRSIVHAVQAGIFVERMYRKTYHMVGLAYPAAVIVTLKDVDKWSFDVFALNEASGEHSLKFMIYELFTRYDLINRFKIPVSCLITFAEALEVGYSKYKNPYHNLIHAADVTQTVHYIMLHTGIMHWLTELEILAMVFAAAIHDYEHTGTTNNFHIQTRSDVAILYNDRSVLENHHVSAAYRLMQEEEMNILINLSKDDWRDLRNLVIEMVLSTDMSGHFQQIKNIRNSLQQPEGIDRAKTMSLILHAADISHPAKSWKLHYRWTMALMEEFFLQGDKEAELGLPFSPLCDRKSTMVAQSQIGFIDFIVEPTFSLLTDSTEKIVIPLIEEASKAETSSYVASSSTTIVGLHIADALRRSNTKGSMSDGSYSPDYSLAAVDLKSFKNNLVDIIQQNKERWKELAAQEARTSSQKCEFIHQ

Homo sapiens [11] = species: Homo sapiens; test: Selectivity ratio of IC50 for N-terminal GST-tagged full length recombinant human PDE4A1A to IC50 for N-terminal GST-tagged full length recombinant human PDE5A1 catalytic domain
[12] = biological target: T1, cGMP-specific 3',5'-cyclic phosphodiesterase; test: Inhibition of PDE5 (unknown origin)

SMILES: CCCc1nn(C)c2c(=O)[nH]c(-c3cc(S(=O)(=O)N4CCN(C)CC4)ccc3OCC)nc12
ED50 (Oryctolagus cuniculus): 0.0143 mg/kg

pIC50 [1]: 9.09
SMILES: CCc1ccc(C2c3[nH]c4ccccc4c(=O)c3CN2c2ncc(-c3cccnc3F)cn2)s1 (centres undefined)

pIC50 [1]: 8.92
SMILES: CCc1ccc(C2c3[nH]c4ccccc4c(=O)c3CN2c2ccc(-c3ccccn3)cn2)s1 (centres undefined)

pIC50 [1]: 7.57
inhibition [2]: 32%
Ratio IC50 (Homo sapiens [3]): > 10000
Ratio IC50 (Homo sapiens [4]): > 1500
inhibition [5]: 1%
Ratio IC50 (Homo sapiens [6]): 1.3
inhibition [7]: 2%
pIC50 [8]: 7.47
Ratio IC50 (Homo sapiens [9]): > 10000
inhibition [10]: 8%
Ratio IC50 (Homo sapiens [11]): > 2500
SMILES: CCc1ccc([C@H]2c3[nH]c4ccccc4c(=O)c3CN2c2ncc(-c3ccccn3)cn2)s1
Activity (Thoracic aorta): 30%

pIC50 [1]: 8.19
SMILES: CCc1ccc(C2c3[nH]c4ccccc4c(=O)c3CN2c2ncc(-c3ccc(OC)cc3)cn2)s1 (centres undefined)

pIC50 [1]: 8.55
SMILES: CCc1ccc(C2c3[nH]c4ccccc4c(=O)c3CN2c2ccccn2)s1 (centres undefined)

pIC50 [1]: 8.48
SMILES: CCc1ccc(C2c3[nH]c4ccccc4c(=O)c3CN2c2ncc(Br)cn2)s1 (centres undefined)

pIC50 [12]: 5.31
SMILES: OCc1ccoc1-c1nccc2c1[nH]c1ccccc12
